{"source": "paper PMC6858927", "about": "(Investigational new drugs, 2019)", "assay_type_in_all_cases": "cell-based", "key": {"[1]": {"test_system": "Ba/F3 cells expressing FLT3-ITD", "test": "MTT cell viability assay", "conditions": "Mus musculus, BaF3, 72 h"}, "[2]": {"test_system": "Ba/F3 cells expressing FLT3 TKD mutants", "test": "MTT cell viability assay", "conditions": "Mus musculus, BaF3, 72 h, read-out: IC50 range"}, "[3]": {"test_system": "phospho-FLT3 and phospho-STAT5", "conditions": "Ba/F3 FLT3-ITD/D835Y or ITD/F691L, 4 hours"}, "[4]": {"test_system": "MV4–11", "test": "MTT cell viability assay, AML cell line", "conditions": "Homo sapiens, MV4-11, 72 h, read-out: mean IC50", "procedure,_shortened": "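FLT3-ITD+ human AML lines (MOLM13-Res is a FLT3-inhibitor-resistant MOLM13 derivative carrying D835Y) were exposed to DMSO or increasing concentrations of test compound. MTT viability was read 72 h after drug addition. Response was expressed as mean percentage of DMSO-treated control at each concentration, with 3–6 replicates, and plotted as mean ± SD, n=12.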"}, "[5]": {"test_system": "pre-treatment patient primary blast samples (FLT3-ITD+ AML)", "test": "CellTiter-Glo viability assay, ex vivo", "conditions": "Homo sapiens, 72 h, read-out: IC50 range, viability of patient samples"}}}
{"smiles": "C1=C/COCc2cc(ccc2OCCN2CCCC2)Nc2nccc(n2)-c2cccc(c2)COC/1", "note": "[Pacritinib, 11-(2-pyrrolidin-1-yl-ethoxy)-14,19-dioxa-5,7,26-triaza-tetracyclo[19.3.1.1(2,6). 1(8,12)]heptacosa-1(25),2(26),3,5,8,10,12(27),16,21,23-decaene]", "values": [{"measurement": "IC50", "setting": "[1]", "value": 133, "unit": "nM"}, {"measurement": "IC50", "setting": "[2]", "value": "97 to 434", "unit": "nM"}, {"measurement": "concentrations showing inhibition of phospho-FLT3 and phospho-STAT5", "setting": "[3]", "value": "0.25 to 1", "unit": "µM"}, {"measurement": "IC50", "setting": "[4]", "value": 33, "unit": "nM"}, {"measurement": "IC50", "setting": "[5]", "value": "152 to 302", "unit": "nM"}]}
